{"source": "ChEMBL document CHEMBL4825662", "about": "(J Med Chem, 2021)", "key": {"[1]": {"assay": "Cmax in Sprague-Dawley rat at 50 mg/kg, po measured after 0.02 to 24 hrs by UHPLC-TOF method", "assay_type": "ADME, organism-based", "parameters": "route oral, dose 50 mg/kg, time 0.02-24 hrs", "settings": "in vivo"}, "[2]": {"test_system": "Human orthopneumovirus", "assay": "(§1) Antiviral activity against Respiratory syncytial virus A2 infected in Balb/C mouse assessed as reduction in viral titers in lung homogenates at 1 mg/kg, po treated 2 hrs prior to viral infection followed by compound redosing at 24 hrs and measured after 5 days post infection by plaque assay relative to control", "assay_type": "functional, human respiratory syncytial virus", "parameters": "scale not given: the % may be the effect or the level left", "procedure,_shortened": "(§2)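 Female Balb/C mice aged 7–8 weeks, 6 per group, received two oral doses 2 h before and 24 h after intranasal inoculation with 5 × 10⁶ pfu of RSV A2. Mice were euthanized on day 5. Lung homogenate titers were determined by plaque assay on Vero cells and expressed as a percentage of the control group.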"}, "[3]": {"assay": "Clearance in CD1 mouse at 1 mg/kg, iv measured after 0.083 to 24 hrs by UHPLC-TOF method", "assay_type": "ADME, organism-based", "settings": "in vivo, time 0.083-24 hrs"}, "[4]": {"assay": "Half life in rat hepatocytes at 3 uM measured up to 60 mins by LC-MS/MS analysis", "assay_type": "ADME, cell-based, Hepatocyte"}, "[5]": {"assay": "Cardiotoxicity in dog assessed as effect on QT interval by telemetry", "assay_type": "toxicity, Canis lupus familiaris"}, "[6]": {"assay": "Clearance in Sprague-Dawley rat at 1 mg/kg, iv administered […] measured after 0.02 to 24 hrs by tandem liquid chromatography/mass spectrometry", "assay_type": "ADME, organism-based", "settings": "in vivo, time 0.02-24 hrs"}, "[7]": {"assay": "Half life in CD1 mouse at 10 mg/kg, po measured after 0.083 to 24 hrs by UHPLC-TOF method", "assay_type": "ADME, organism-based", "settings": "in vivo, time 0.083-24 hrs"}, "[8]": {"assay": "Half life in human hepatocytes at 3 uM measured up to 60 mins by LC-MS/MS analysis", "assay_type": "ADME, cell-based, Hepatocyte"}, "[9]": {"test_system": "Respiratory syncytial virus", "assay": "Antiviral activity against Respiratory syncytial virus infected in human airway epithelial cells assessed as reduction in RSV titer at 10 nM preincubated for 2 hrs followed by viral infection and measured after 8 day post infection by luminescence assay relative to control", "assay_type": "functional, HAE", "procedure,_shortened": "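Primary HAE cells were differentiated for 61 days on type IV collagen-coated trans-well inserts (n = 3 cultures). Compound at 10 nM was given basolaterally for 2 h before apical inoculation with 4 × 10⁵ pfu of luciferase-expressing recombinant RSV. Apical virus titer was read by luminescence on days 7 and 8 post-infection and compared with untreated controls. Data are mean SD.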"}, "[10]": {"assay": "Tmax in CD1 mouse at 10 mg/kg, po measured after 0.083 to 24 hrs by UHPLC-TOF method", "assay_type": "ADME, organism-based", "settings": "in vivo, time 0.083-24 hrs", "procedure,_shortened": "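Male CD-1 mice, acclimatized and individually housed, dosed IV and PO as amorphous-solid suspension. Terminal cardiac-puncture blood into heparinized tubes on wet ice, centrifuged at 4 °C within 15 min; plasma snap-frozen at −20 °C. IV arm sampled 2 min–24 h, oral arm 5 min–24 h. Plasma analysed by UHPLC-quadrupole-TOF MS.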"}, "[11]": {"assay": "Apparent permeability across basolateral side to apical side in MDCK-MDR1 cells at 10 uM measured at 60 mins by LC-MS/MS analysis", "assay_type": "ADME, cell-based, Canis lupus familiaris", "settings": "dog"}, "[12]": {"assay": "Cmax in Sprague-Dawley rat at 5 mg/kg, po administered via gavage measured after 0.02 to 24 hrs by tandem liquid chromatography/mass spectrometry", "assay_type": "ADME, organism-based", "parameters": "route oral, dose 5 mg/kg, time upper 24 hrs, time lower 0.02 hrs", "settings": "in vivo", "procedure,_shortened": "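Male Sprague–Dawley rats weighing 200–250 g, 3 per route, were used. The i.v. bolus was 1 mg/kg at 1 mg/mL in 40:60 dimethylacetamide/saline. Oral gavage doses were 5 or 10 mg/kg at 5 mg/mL in 1% methyl cellulose with 0.1% Tween 80. Heparinized blood was taken at 0.02–24 h (ten time points). Plasma was analyzed by LC-MS/MS after acetonitrile precipitation.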"}, "[13]": {"test_system": "Human orthopneumovirus", "assay": "as §1, with “50” for “1”", "assay_type": "functional, human respiratory syncytial virus", "parameters": "scale not given: the % may be the effect or the level left", "procedure,_shortened": "as §2"}, "[14]": {"assay": "Protein binding in dog plasma assessed as unbound fraction at 5 uM by LC-MS/MS analysis based equilibrium dialysis method", "assay_type": "ADME, cell-free, Canis lupus familiaris"}, "[15]": {"assay": "Antiviral activity against Respiratory syncytial virus B by Plaque reduction assay", "assay_type": "functional", "procedure,_shortened": "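RSV A and B laboratory strains and low-passage clinical isolates were used to infect Vero or HepG2 cultures for 48 h with compound at 0.01 nM to 100 μM. Plaques were then detected by immunostaining.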"}, "[16]": {"test_system": "Human orthopneumovirus", "assay": "Antiviral activity against Respiratory syncytial virus A Memphis 37b infected in human assessed as reduction in mean AUC of viral load at 350 mg administered twice daily administered for 5 days by cell-based infectivity assay", "assay_type": "functional", "parameters": "scale not given: the % may be the effect or the level left", "settings": "time 5 day", "procedure,_shortened": "(§3)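 Healthy adult volunteers aged 18–45 with low serum pre-existing RSV-specific antibodies were challenged on day zero with about 4 log10 PFU of RSV-A Memphis 37b. Subjects were randomized into 3 equal groups: 200 mg, 350 mg or placebo twice daily for 5 days, begun after infection was confirmed. Viral load in nasal wash was measured by RT-qPCR or by cell-based infectivity assay, and AUC was compared with placebo.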"}, "[17]": {"assay": "Half life in Sprague-Dawley rat liver microsomes preincubated followed by NADPH addition and measured up to 45 mins by LC-MS/MS analysis", "assay_type": "ADME, Microsome"}, "[18]": {"assay": "Cmax in Sprague-Dawley rat at 10 mg/kg, po measured after 0.02 to 24 hrs by UHPLC-TOF method", "assay_type": "ADME, organism-based", "parameters": "route oral, dose 10 mg/kg, time 0.02-24 hrs", "settings": "in vivo"}, "[19]": {"assay": "Intrinsic clearance in human liver microsomes preincubated followed by NADPH addition and measured up to 45 mins by LC-MS/MS analysis", "assay_type": "ADME, Microsome"}, "[20]": {"assay": "Half life in Sprague-Dawley rat at 1 mg/kg, iv measured after 0.02 to 24 hrs by UHPLC-TOF method", "assay_type": "ADME, organism-based", "settings": "in vivo, time 0.02-24 hrs"}, "[21]": {"assay": "Tmax in Beagle dog at 3 mg/kg, […] by UHPLC-TOF method", "assay_type": "ADME, organism-based, Canis lupus familiaris", "settings": "in vivo, po"}, "[22]": {"assay": "Volume of distribution at steady state in Beagle dog at 0.3 mg/kg, iv measured after 0.03 to 24 hrs by UHPLC-TOF method", "assay_type": "ADME, organism-based, Canis lupus familiaris", "settings": "in vivo, time 0.03-24 hrs, read-out: Vdss", "procedure,_shortened": "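Dogs examined by a veterinary surgeon before each session, fed 2 h post-dose, water ad libitum, dosed as amorphous-solid suspension. Serial blood into heparinized tubes, centrifuged at 4 °C for 10 min at 3000g; plasma snap-frozen at −20 °C. IV sampling 2 min–24 h, oral 15 min–24 h. Plasma analysed by UHPLC-quadrupole-TOF MS.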"}, "[23]": {"assay": "Induction of adverse effect in human infected with Respiratory syncytial virus A Memphis 37b assessed as diarrhea at 200 to 350 mg administered twice daily administered for 5 days", "settings": "in vivo, 120 h, dose 200-350 mg, time 5 day", "procedure,_shortened": "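Challenge study in healthy adults aged 18–45 inoculated with about 4 log10 PFU of RSV-A Memphis 37b. Dosing was 200 or 350 mg twice daily for 5 days after infection was confirmed. Adverse events were monitored daily. ECG, physical examination and urinalysis were done at prespecified time points.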"}, "[24]": {"assay": "Half life in human liver microsomes preincubated followed by NADPH addition and measured up to 45 mins by LC-MS/MS analysis", "assay_type": "ADME, Microsome"}, "[25]": {"test_system": "Human orthopneumovirus", "assay": "Antiviral activity against Respiratory syncytial virus A Memphis 37b infected in human assessed as reduction in mean AUC of viral load at 200 mg administered twice daily administered for 5 days by RT-qPCR analysis", "assay_type": "functional", "parameters": "scale not given: the % may be the effect or the level left", "settings": "time 5 day", "procedure,_shortened": "as §3"}, "[26]": {"assay": "Clearance in Beagle dog at 0.3 mg/kg, iv measured after 0.03 to 24 hrs by UHPLC-TOF method", "assay_type": "ADME, organism-based, Canis lupus familiaris", "settings": "in vivo, time 0.03-24 hrs"}, "[27]": {"assay": "Induction of toxicity in human at 175 to 350 mg", "settings": "dose 175-350 mg"}}, "data": [{"smiles": "NCc1ccc2c(c1)nc(CN1C(=O)C3(CC3)c3ccc(F)cc31)n2CCCC(F)(F)F", "note": "[SISUNATOVIR]", "values": [{"measurement": "Cmax", "setting": "[1]", "value": 475, "unit": "ng/mL"}, {"measurement": "Activity", "setting": "[2]", "value": 79, "unit": "%"}, {"measurement": "clearance", "setting": "[3]", "value": 47.9, "unit": "mL/min/kg"}, {"measurement": "half-life at 3 µM", "setting": "[4]", "value": 1.55, "unit": "h"}, {"measurement": "Activity", "setting": "[5]", "value": "Toxic"}, {"measurement": "clearance", "setting": "[6]", "value": 164, "unit": "mL/min/kg"}, {"measurement": "half-life", "setting": "[7]", "value": 3.1, "unit": "h"}, {"measurement": "half-life at 3 µM", "setting": "[8]", "value": 3.52, "unit": "h"}, {"measurement": "log(activity)", "setting": "[9]", "value": 2.35}, {"measurement": "Tmax", "setting": "[10]", "value": 2, "unit": "h"}, {"measurement": "Papp B→A at 1 h, 10 µM", "setting": "[11]", "value": 73, "unit": "×10⁻⁶ cm/s"}, {"measurement": "Cmax", "setting": "[12]", "value": 74.2, "unit": "ng/mL"}, {"measurement": "Activity", "setting": "[13]", "value": 98, "unit": "%"}, {"measurement": "fraction unbound at 5 µM", "setting": "[14]", "value": 0.27}, {"measurement": "IC50", "setting": "[15]", "value": 1, "unit": "nM"}, {"measurement": "Activity", "setting": "[16]", "value": 68.6, "unit": "%"}, {"measurement": "half-life", "setting": "[17]", "value": 1.33, "unit": "h"}, {"measurement": "Cmax", "setting": "[18]", "value": 74.2, "unit": "ng/mL"}, {"measurement": "intrinsic clearance (CLint)", "setting": "[19]", "value": 44, "unit": "µL/min"}, {"measurement": "half-life", "setting": "[20]", "value": 1.8, "unit": "h"}, {"measurement": "Tmax", "setting": "[21]", "value": 4, "unit": "h"}, {"measurement": "Vd", "setting": "[22]", "value": 17.6, "unit": "L/kg"}, {"measurement": "Activity", "setting": "[23]", "value": "Toxic"}, {"measurement": "half-life", "setting": "[24]", "value": 0.533, "unit": "h"}, {"measurement": "Activity", "setting": "[25]", "value": 55.25, "unit": "%"}, {"measurement": "clearance", "setting": "[26]", "value": 17.8, "unit": "mL/min/kg"}, {"measurement": "Activity", "setting": "[27]", "value": "Non-Toxic"}]}]}
